Results from ChEMBL document CHEMBL4513216, “Probing the Open Global Health Chemical Diversity Library for Multistage-Active Starting Points for Next-Generation Antimalarials” (ACS Infect Dis, 2020).

Test: Toxicity liver stage against HepG2, at 10uM
Assay type: cell-based
Parameters: test concentration 10 uM, cell line HepG2-A16-CD81EGFP
Conditions: human, HepG2-A16-CD81EGFP cells; read-out: INHIBITION
How it was run: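 Uninfected HepG2-A16-CD81EGFP cells, 3 × 10^3 per well, 1536-well, plated on prespotted compound at 10 μM final, parasite-free screening media added to match infected plates; puromycin 10 μM positive, DMSO 0.5% negative; run in parallel with 48 h PbLuc assay at 37 °C, 5% CO2; viability by CellTiter-Glo luminescence, normalized to controls.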

| Compound | cytotoxicity at 10 µM |
| --- | --- |
| Cc1cc2ncn(C(=O)N3CCCC3)c2cc1C | -6.01% |
| COc1ccc(-c2n[nH]cc2CN2CCSCC2)c(OC)c1 | 6.4% |
| CC(C)(C)CNC[C@H]1Cn2ccnc2CO1 | -6.17% |
| O=C1CO[C@H]2CN(C3CCOCC3)C[C@H]2N1Cc1ccncc1 | 5.89% |
| COc1ccc(CN2CC[C@H](c3nc4cccc(C(N)=O)c4[nH]3)C2)cc1 | 12.1% |
| CN1Cc2cc(F)ccc2N(CC(C)(C)O)CCC1=O | -2.02% |
| CC(C)(C)CC(=O)N1[C@@H](c2ccco2)[C@@H](CO)C[C@]12CCCCNC2=O | 0.122% |
| CCNC(=O)N1CC2=CC(C)(C)COc3ccc(OC)c(c32)C1 | 8.47% |
| CC(C)CCc1n[nH]c(C(=O)O)c1I | -1.93% |
| COCC(C)NC(=O)c1cn(C(C)C)cc2c(=O)[nH]nc1-2 (stereo not given) | -12.6% |
| O=C(Nc1nc2c(s1)CN(C(=O)NCc1cccs1)CC2)C1CC1 | -0.707% |
| O=C(c1nnn(-c2ccccc2Cl)c1-c1ccccn1)N1CCSCC1 | 4.92% |
| CC(C)CC(=O)N1CCN(c2cc(N(C)C)cnn2)CC1 | 4.17% |
| CC(C)C(=O)N1CCC2(CC1)[C@@H]1CN(C(=O)N(C)C)C[C@@H]1C(=O)N2C | 1.76% |
| O=C(C1CCCCC1)N1C[C@@H]2CCNC[C@@H]21 | 3.47% |
| COc1ccc(C[C@H]2CN(C(=O)c3cscn3)CC[C@@H]2OC)cc1 | 7.71% |
| O=C(C1CCOC1)N1CCC2(CCNCC2)C1 (stereo not given) | 7.62% |
| CC(=O)NCCOc1c(Cl)cccc1Cl | -8.87% |
| NC(=O)CN1C[C@@H](c2ccccc2F)[C@@]2(CCCCC(=O)N2)C1 | 7.04% |
| COc1ccc(CN(C)Cc2ccnc(C3CCCO3)n2)cc1 (stereo not given) | 7.67% |
| Cc1nn(C)cc1-c1cc(C(=O)NCC(C)(C)c2cccc(F)c2)n[nH]1 | 0.68% |
| O=C(O)c1ccccc1-n1cc(CN2CCC(c3cc[nH]n3)C2)cn1 (stereo not given) | 1.1% |

| Compound | cytotoxicity at 10 µM |
| --- | --- |
| CNc1cc(C2CCCN2C(=O)CCc2ccccc2F)ccn1 (stereo not given) | -2.01% |
| Cc1ccccc1CN1CCCC1c1cncc(Nc2nncs2)n1 (stereo not given) | 1.66% |
| CCC(=O)N1CCN(C)C(=O)C(Cc2ccccc2-c2cccs2)C1 (stereo not given) | 4.89% |
| O=C(Cn1c(C(F)F)cc2cccnc21)NC1CCCC1 | -22.2% |
| Cn1ccnc1CN1CC[C@H](O)[C@@H](n2ccc(=O)[nH]c2=O)CC1 | -9.31% |
| Cc1ccc(CC2CCCN(S(C)(=O)=O)C2)nc1 (stereo not given) | -8.58% |
| O=C(NC1(C(=O)O)CCCC1)C1Cc2cc(F)ccc2O1 (stereo not given) | -0.183% |
| O=C1CCCN1CCN1CCC(c2ccn[nH]2)CC1 | 11.3% |
| Cc1nc2n(n1)CC(NCc1nnc(C(C)(C)C)o1)CC2 (stereo not given) | -5.23% |
| CCc1nc(C(=O)N2CCOCC2CC(=O)c2ccccc2)c[nH]1 (stereo not given) | -0.613% |
| CC(=O)NCCCSC1CCCN(c2ccccc2Cl)C1=O (stereo not given) | -0.5% |
| CCOc1cc(CNCC2CN(C3CC3)CCO2)ccc1OC (stereo not given) | -5.95% |
| COCc1nccc(C2CCCN(Cc3ccc(C#N)cc3F)C2)n1 (stereo not given) | 27.3% |
| O=C(CCc1ccccn1)N1CCCC(N2CCNC2=O)C1 (stereo not given) | 6.99% |
| CN(CC1(O)CCCC1)C(=O)c1cccc(Nc2cnccn2)c1 | -4.27% |
| O=C(NC1CCCN(c2ccc(OC(F)F)cc2)C1)c1c[nH]nn1 (stereo not given) | 24.8% |
| Cc1nnc2n1CC(CNc1ncnc3ccccc13)CC2 (stereo not given) | -40% |
| COCCN(Cc1ccco1)Cc1nc(-c2ccsc2)no1 | 1.02% |
| Cc1ccc(OCCSCCn2nc3ccccn3c2=O)cc1 | 7% |
| CS(=O)(=O)CCCNC1(c2cccc(Cl)c2)CCCC1 | 0.245% |
| N#CC1(NC(=O)c2ccc(-c3nc(C4CC4)n[nH]3)cc2)CCSC1 (stereo not given) | 4.39% |
| COC(=O)CCN1CCCC1c1ccccc1Cl (stereo not given) | 19.6% |

| Compound | cytotoxicity at 10 µM |
| --- | --- |
| CCOc1cccc(NS(=O)(=O)c2cc(C)c(C(=O)O)s2)c1 | -5.28% |
| Cc1ccsc1CN(C)C(=O)Cn1nc(-c2ccc(F)cc2)oc1=O | 1.31% |
| Cc1ccc(OCCC(=O)NC2CCc3nccn3C2)cc1 (stereo not given) | -8.15% |
| COCC1c2nnn(C)c2CCN1C(=O)COc1ccccc1C (stereo not given) | -100% |
| Cn1cc(CN2CC[C@H](O)[C@@H]2Cc2ccncc2)cn1 | 3.6% |
| CC(=O)N1CCC2(CCCN(C(=O)c3ccccc3)C2)C1 (stereo not given) | 9.52% |
| Cc1c(C(C)NC2CCOCC2)cnn1-c1ccc(F)cc1F (stereo not given) | -8.87% |
| O=C1NCC2(CCCN(C(=O)c3csc(-c4cccs4)n3)C2)O1 (stereo not given) | 0.55% |
| COc1ncc(C(=O)N(Cc2cnn(C)c2)C(C)C)cn1 | 4.23% |
| CCc1ccccc1CN1CCn2nc(CNC(C)=O)cc2C1 | 5.18% |
| NC(=O)c1cc2c(nc1-c1ccc3c(c1)CCO3)CCC2 | -11.3% |
| C/C=C(\C)CN1C[C@@H](NC(=O)c2ccc(O)c(Cl)c2)C[C@H]1C(=O)NCC | 9.23% |
| Cc1cc(C(=O)NC2CCCCNC2=O)c(=O)[nH]c1C (stereo not given) | -3.35% |
| O=C(c1cscn1)N1CCCCC1c1nc2cc(F)ccc2[nH]1 (stereo not given) | 7.59% |
| CCn1cnc(NC(=O)N2CCCC(c3ccccc3)CC2)n1 (stereo not given) | 2.7% |
| CN(C)CCNC(=O)c1ccc(OC2CCN(C3CCC3)CC2)c(Cl)c1 | -5.89% |
| COc1ccc(-n2c(SCC(=O)O)nnc2-c2cn[nH]c2)cc1 | -4.59% |
| CCc1ccc(CN(CCN(C)C)Cc2ccc(C)s2)nc1 | -43% |
| CCc1nc(CC2CN(c3ncnc4nc(C)cc(C)c34)CCO2)no1 (stereo not given) | -5.79% |
| CN(Cc1nc(Cc2cccc(C(F)(F)F)c2)no1)C1CCOCC1 | 6.39% |
| CN(C)c1nc2c(c(N3CCC(O)CC3)n1)CN(CC(C)(C)C)CC2 | 7.5% |
| CN(C)C(=O)N1CCC(C(=O)N2CCOC(CC3CCCCC3)C2)CC1 (stereo not given) | 21.3% |

| Compound | cytotoxicity at 10 µM |
| --- | --- |
| COc1cccc(CC2(C(=O)O)CCN(c3nccs3)CC2)c1 | -9.59% |
| CCCc1cc(N2CCC(NC3CCOCC3)CC2)nc(C)n1 | 5.27% |
| Cc1nc(N2CCCC(C)C2)nc2cc(S(C)(=O)=O)ccc12 (stereo not given) | -24.2% |
| Cc1nc(CCNC(=O)C2CC(=O)N(C(C)C)C2)sc1C (stereo not given) | -14% |
| Cc1nnc(CN2CCN(C)C3(CCNC(=O)CC3)C2)s1 (stereo not given) | -8.22% |
| COCCN(Cc1nccs1)c1nc2c(s1)c(C)nn2C | -47.6% |
| Cc1cccc(N2CCN(C(=O)C3CC4(CCNCC4)CN3)CC2)n1 (stereo not given) | -4.27% |
| CCNC(=O)c1cc(OC)c(OC)cc1N(C)S(C)(=O)=O | 1.56% |
| Cc1ccc(CN2CCN(CC3CC3)[C@@H]3CS(=O)(=O)C[C@@H]32)cc1C | 25.4% |
| COc1ccc(C2CC(=O)Nc3c2nc2n3CCCC2)cc1OC (stereo not given) | -8.41% |
| Cc1cc(C)nc(N2Cc3cnn(Cc4ccc(F)cc4)c3C2)n1 | 25.2% |
| Cc1nc(C)n(C2CCCN(C(=O)COc3cccc(C#N)c3)C2)n1 (stereo not given) | 1.08% |
| Cc1cccc(-c2nc(C)nn2CC(=O)NC(C)C)c1 | 8.22% |
| Cc1nc(CN2CCCC(NCc3csc(C(C)(C)C)n3)C2)no1 (stereo not given) | 0.238% |
| c1cnn(CC2CCCN2Cc2noc(C3CC3)n2)c1 (stereo not given) | 1.46% |
| CC(NC(=O)CCn1cccn1)c1ccc2c(c1)OCCO2 (stereo not given) | -7.79% |
| CCn1cnnc1C1CCN(C(=O)c2cccc(OC)c2OC)CC1 | -7.96% |
| Cc1nc2cc(O)nn2c(C)c1CCC(=O)NCCc1ccccc1 | -6.65% |
| Cc1cc(NC(=O)CN2CCCCC2Cn2nc(C)nc2C)on1 (stereo not given) | -2.19% |
| COc1cccc(CN(C)C(=O)NCc2c(C)cc(C)[nH]c2=O)c1 | -7.98% |
| Cc1ncsc1C(=O)NC1CCN(CC(N)=O)CC1 | -3.54% |
| Cc1cccc(OCCNC(=O)CN2CCc3cncnc3C2)c1 | -6.65% |

| Compound | cytotoxicity at 10 µM |
| --- | --- |
| Cc1cnc2c(S(=O)(=O)N(C)C3CCS(=O)(=O)C3)cccc2c1 (stereo not given) | -5.44% |
| Cc1nc(C)n(CC2CN(Cc3nc4ccccc4n3C)CCO2)n1 (stereo not given) | -4.68% |
| O=C(O)c1cc(S(=O)(=O)Nc2cccc(F)c2F)cc2c1OCCO2 | -3.65% |
| Cc1cc(C(=O)N2CCCN(Cc3nccn3C)CC2)no1 | 0.47% |
| CCc1nc(CN(C)C2CCN(CC(=O)N3CCOCC3)C2)no1 (stereo not given) | -5.32% |
| O=C(N1CCCC(n2cncn2)C1)C1(c2ccccc2F)CCCC1 (stereo not given) | -4.24% |
| CC(C)c1nnc(CN2CCCC(Cn3cncn3)C2)o1 (stereo not given) | -3.39% |
| Cc1cc(NC(=O)CN2CCn3c(nnc3C(C)C)C2)n(C)n1 | -5.39% |
| CC(NCc1ccsc1)c1ccc2c(c1)NC(=O)CO2 (stereo not given) | -7.6% |
| COC(=O)c1cc(C(=O)N2CCC(C)CC2)n(-c2ccccc2)n1 | 0.103% |
| Cc1ccc(C(=O)NS(=O)(=O)c2cc(Cl)ccc2Cl)c(=O)[nH]1 | -5.72% |
| CCOc1ncccc1CNC(=O)Nc1ccc(N(C)C)nc1 | -11.8% |
| CCc1nc(C)c(C(=O)NCCN2CCN(C(C)=O)CC2)s1 | -10.4% |
| CCC(C)[C@H](N)c1nnc(SCC(=O)Nc2cc(C)ccc2C)o1 (stereo not given in full) | -12.7% |
| Cc1cc(C(=O)N2CCN(C)CC2)nn1CC(=O)NCc1cccs1 | -5.83% |
| COc1ccc(CN(Cc2cccnc2)CC2CCCO2)c(OC)c1 (stereo not given) | 1.13% |
| O=C(C1CCC1)N1CCC2(CCCN2CC2CC2)CC1 | -2.45% |
| CN1CCOCC12CCN(C(=O)C1CCC1)CC2 | 0.64% |
| O=C(c1ccco1)N1CC[C@@H]2CN(C3CCOCC3)CCO[C@@H]2C1 | -112% |
| CN(C)CCO[C@@H]1CC[C@H]2[C@H]1OCCN2C(=O)COc1ccccc1 | -4.84% |
| CN(Cc1ccccn1)C1CCC[C@@H]2CN(CC3CC3)C[C@H]12 (stereo not given in full) | -113% |
| O=C(NCC1CCCCC1)N1C[C@@H]2C[C@H](C(=O)N3CCOCC3)[C@H](C1)O2 | -99.4% |
